Source: ChEMBL document CHEMBL4196125, “Identification of N-Benzyl 3,5-Dinitrobenzamides Derived from PBTZ169 as Antitubercular Agents” (ACS Med Chem Lett, 2018)
Values after ≈ are worked out from the molar mass of the structure shown. Active and inactive are the calls of the source. The calls are words filed in the database; no cut-off is given here.

Assays:
[1] = tested on: Mycobacterium tuberculosis; experiment: Antitubercular activity against drug-sensitive Mycobacterium tuberculosis H37Rv ATCC 27294 measured after 7 days by microplate alamar blue assay; type: functional; conditions: for MIC90: H37Rv ATCC 27294, 168 h
Procedure, shortened: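 Microplate Alamar Blue Assay against strain H37Rv ATCC27294. MIC is the lowest concentration giving more than 90% reduction in fluorescence relative to the mean of replicate bacterium-only controls.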

Mus musculus = experiment: Acute toxicity in mouse assessed as survival at 500 mg/kg, po administered as single dose measured for 7 days; type: organism-based; conditions: in vivo, 168 h
[2] = AUC (0 to infinity) in mouse at 50 mg/kg, po administered as single dose; type: ADME, organism-based; parameters: dose 50 mg/kg, route oral, time infinity; conditions: in vivo
Procedure, shortened: (§1)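 Mice (n = 3) received one oral 50 mg/kg dose; plasma levels were followed to derive T1/2 (h), Tmax (h), Cmax (ng/mL) and AUC0-∞ (h·ng/mL).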

[3] = Cmax in mouse at 50 mg/kg, po administered as single dose; type: ADME, organism-based; parameters: dose 50 mg/kg, route oral; conditions: in vivo; procedure, shortened: as §1
[4] = Half life in mouse at 50 mg/kg, po administered as single dose; type: ADME, organism-based; conditions: in vivo; procedure, shortened: as §1
[5] = Tmax in mouse at 50 mg/kg, po administered as single dose; type: ADME, organism-based; conditions: in vivo; procedure, shortened: as §1

SMILES | MIC90 [1] | also measured
O=C(NCCNc1ccc([N+](=O)[O-])cc1)c1cc([N+](=O)[O-])cc(C(F)(F)F)c1 | – | Activity [1]: Active
O=C(NCc1ccc(N2CCC(Oc3ccc(OC(F)(F)F)cc3)CC2)cc1)c1cc([N+](=O)[O-])cc([N+](=O)[O-])c1 | 0.5 µg/mL (≈ 0.892 µM) | –
O=C(NCc1ccc(N2CCC(c3ccc(OC(F)(F)F)cc3)CC2)cc1)c1cc([N+](=O)[O-])cc(C(F)(F)F)c1 | 0.5 µg/mL (≈ 0.881 µM) | –
O=C(NCc1ccc(N2CCC(C(F)(F)F)CC2)cc1)c1cc([N+](=O)[O-])cc(C(F)(F)F)c1 | 0.0625 µg/mL (≈ 0.131 µM) | –
O=C(NCc1ccc(N2CCN(c3ccc(F)cc3)CC2)cc1)c1cc([N+](=O)[O-])cc(C(F)(F)F)c1 | 0.5 µg/mL (≈ 0.995 µM) | –
O=C(NCc1ccc(N2CCC(Oc3ccc(OC(F)(F)F)cc3)CC2)cc1)c1cc([N+](=O)[O-])cc(C(F)(F)F)c1 | 2 µg/mL (≈ 3.43 µM) | –
O=c1nc(N2CCN(CC3CCCCC3)CC2)sc2c([N+](=O)[O-])cc(C(F)(F)F)cc12 [MACOZINONE] | 0.0625 µg/mL (≈ 0.137 µM) | –
O=C(NCc1ccc(N2CCC(C(F)(F)F)CC2)cc1)c1cc([N+](=O)[O-])cc([N+](=O)[O-])c1 | 0.0625 µg/mL (≈ 0.138 µM) | Activity (Mus musculus): Non-Toxic; AUC(0-inf) [2]: 5600 ng·h/mL; Cmax [3]: 1720 ng/mL; half-life [4]: 3.63 h; Tmax [5]: 0.92 h
O=C(NCc1ccc(N2CC3CCCCC3C2)cc1)c1cc([N+](=O)[O-])cc(C(F)(F)F)c1 (stereo not drawn) | 0.5 µg/mL (≈ 1.12 µM) | –
O=C(NCCNc1ccc(Br)cc1)c1cc([N+](=O)[O-])cc(C(F)(F)F)c1 | – | Activity [1]: Active
CO[C@H]1/C=C/O[C@@]2(C)Oc3c(C)c(O)c4c(O)c(c(/C=N/N5CCN(C)CC5)c(O)c4c3C2=O)NC(=O)/C(C)=C\C=C\[C@H](C)[C@H](O)[C@@H](C)[C@@H](O)[C@@H](C)[C@H](OC(C)=O)[C@@H]1C [RIFAMPIN] | 0.0781 µg/mL (≈ 0.0949 µM) | –
O=C(NCCN1CCN(c2ccccc2)CC1)c1cc([N+](=O)[O-])cc(C(F)(F)F)c1 | – | Activity [1]: Active
CC(C)N1CCN(c2ccc(CNC(=O)c3cc([N+](=O)[O-])cc(C(F)(F)F)c3)cc2)CC1 | 8 µg/mL (≈ 17.8 µM) | –
O=C(NCc1ccc(N2CCOCC2)cc1)c1cc([N+](=O)[O-])cc(C(F)(F)F)c1 | > 8 µg/mL | –
CC(C)N1CCN(c2ccc(CNC(=O)c3cc([N+](=O)[O-])cc([N+](=O)[O-])c3)cc2)CC1 | 4 µg/mL (≈ 9.36 µM) | –
O=C(NCc1ccc(N2CCN(c3ccc(F)cc3)CC2)cc1)c1cc([N+](=O)[O-])cc([N+](=O)[O-])c1 | 0.0625 µg/mL (≈ 0.13 µM) | Activity (Mus musculus): Non-Toxic; AUC(0-inf) [2]: 219 ng·h/mL; Cmax [3]: 15 ng/mL; half-life [4]: 13.6 h; Tmax [5]: 1.08 h

SMILES | MIC90 [1] | also measured
O=C(NCc1ccc(N2CCCCC2)cc1)c1cc([N+](=O)[O-])cc(C(F)(F)F)c1 | 0.25 µg/mL (≈ 0.614 µM) | –
O=C(NCc1ccc(N2CCN(c3ccncc3)CC2)cc1)c1cc([N+](=O)[O-])cc([N+](=O)[O-])c1 | 2 µg/mL (≈ 4.32 µM) | –
O=C(NCc1ccc(N2CC3CCCCC3C2)cc1)c1cc([N+](=O)[O-])cc([N+](=O)[O-])c1 (stereo not drawn) | 0.0625 µg/mL (≈ 0.147 µM) | Activity (Mus musculus): Non-Toxic
O=C(NCc1ccc(N2CCN(c3ccncc3)CC2)cc1)c1cc([N+](=O)[O-])cc(C(F)(F)F)c1 | 8 µg/mL (≈ 16.5 µM) | –
O=C(NCc1ccc(N2CCN(c3ccccn3)CC2)cc1)c1cc([N+](=O)[O-])cc([N+](=O)[O-])c1 | 1 µg/mL (≈ 2.16 µM) | –
O=C(NCc1ccc(N2CCSCC2)cc1)c1cc([N+](=O)[O-])cc([N+](=O)[O-])c1 | 0.0625 µg/mL (≈ 0.155 µM) | Activity (Mus musculus): Non-Toxic; AUC(0-inf) [2]: 41.1 ng·h/mL; Cmax [3]: 19 ng/mL; half-life [4]: 3.3 h; Tmax [5]: 2.75 h
O=C(NCc1ccc(N2CCOCC2)cc1)c1cc([N+](=O)[O-])cc([N+](=O)[O-])c1 | > 8 µg/mL | –
NNC(=O)c1ccncc1 [ISONIAZID] | 0.0781 µg/mL (≈ 0.569 µM) | –
O=C(NCc1ccc(N2CCN(c3ccccn3)CC2)cc1)c1cc([N+](=O)[O-])cc(C(F)(F)F)c1 | 1 µg/mL (≈ 2.06 µM) | –
CN1CCN(c2ccc(CNC(=O)c3cc([N+](=O)[O-])cc([N+](=O)[O-])c3)cc2)CC1 | 4 µg/mL (≈ 10 µM) | –
COc1ccc(OCCNC(=O)c2cc([N+](=O)[O-])cc(C(F)(F)F)c2)cc1 | 1 µg/mL (≈ 2.6 µM) | –
O=C(NCc1ccc(N2CCC(c3ccc(OC(F)(F)F)cc3)CC2)cc1)c1cc([N+](=O)[O-])cc([N+](=O)[O-])c1 | 0.0625 µg/mL (≈ 0.115 µM) | Activity (Mus musculus): Non-Toxic; AUC(0-inf) [2]: 3260 ng·h/mL; Cmax [3]: 366 ng/mL; half-life [4]: 5.52 h; Tmax [5]: 0.83 h
O=C(NCc1ccc(N2CCCCC2)cc1)c1cc([N+](=O)[O-])cc([N+](=O)[O-])c1 | 2 µg/mL (≈ 5.2 µM) | –
O=C(NCCN1CCN(CC2CCCCC2)CC1)c1cc([N+](=O)[O-])cc(C(F)(F)F)c1 | 0.0781 to 4 µg/mL (≈ 0.177 to 9.04 µM) | –
O=C(NCc1ccc(N2CCSCC2)cc1)c1cc([N+](=O)[O-])cc(C(F)(F)F)c1 | 0.125 µg/mL (≈ 0.294 µM) | –
CN1CCN(c2ccc(CNC(=O)c3cc([N+](=O)[O-])cc(C(F)(F)F)c3)cc2)CC1 | > 8 µg/mL | –
